According to ChEMBL document CHEMBL3817785, “Synthetic sulfoglycolipids targeting the serine-threonine protein kinase Akt” (Bioorg Med Chem, 2016):
The source made the active and inactive calls. No cut-off for these calls is given here.

Legend:
[1] = target: T1, RAC-alpha serine/threonine-protein kinase (Homo sapiens, UniProt P31749); assay: Inhibition of human Akt1 PH domain using AKTide-2T as substrate at 100 uM by ELISA
Method in brief: (§1)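 Kit ELISA: wells precoated with AKTide-2T; constitutively active human Akt1 (25 m units/well) plus compound in kinase buffer (100 µM final, or 1–250 µM for concentration-response), Mg2+/ATP added. Phospho-substrate detected by HRP anti-phospho-AKTide-2T antibody with TMB, A450.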

[2] = target: RAC-alpha serine/threonine-protein kinase (Mus musculus) (UniProt P31750); assay: Inhibition of Akt phosphorylation in mouse NIH/3T3-K-RAS cells at 100 uM pretreated for 1 hr by Western blot analysis; assay type: cell-based
Method in brief: (§2)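 K-ras-transformed NIH 3T3 cells (DMEM, 10% NBCS, 37 °C) plated at 3 x 10⁵ cells/mL, starved 16 h in 0.5% serum, pretreated 1 h with compound at 100 µM or DMSO, then stimulated with 10% serum for 30 min. Lysates (15 µg) on 8% SDS-PAGE, probed for phospho-Akt Ser473, reprobed for total Akt, actin loading control; ECL; densitometry from three experiments.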

[3] = target: RAC-alpha serine/threonine-protein kinase (Mus musculus) (UniProt P31750); assay: Inhibition of serum-stimulated Akt phosphorylation in mouse NIH/3T3-K-RAS cells at 100 uM pretreated for 1 hr followed by serum addition for 30 mins by Western blot analysis; assay type: cell-based; method in brief: as §2
[4] = test system: TPC1; assay: Antiproliferative activity against human TPC1 cells harboring RET/PTC-1 rearrangement assessed as cell growth inhibition after 72 hrs by coulter counter method; assay type: functional, cell-based
Method in brief: (§3)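 Cells seeded in complete medium in 12-well plates: Nim-1 at 5000 cells/cm² and TPC-1 at 3000 cells/cm², both in DMEM + 10% FBS; K1 at 4000 cells/cm² in DMEM:Ham's F12:MCDB 105 (2:1:1) + 20% serum; 37 °C, 5% CO2. Next day, exposed to increasing concentrations or DMSO (0.5% final) for 72 h. Cells trypsinized and Coulter-counted; survival as % of untreated, duplicates; IC50 = 50% growth inhibition.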

[5] = test system: K1; assay: (§4) Antiproliferative activity against human K1 cells expressing BRAF V600E/PI3K E542K mutants assessed as cell growth inhibition after 72 hrs by coulter counter method; assay type: functional, cell-based; method in brief: as §3
[6] = species: Homo sapiens; assay: (§5) Antiproliferative activity against PTEN-deficient human Nim1 cells expressing BRAF V600E mutant assessed as cell growth inhibition after 72 hrs by coulter counter method; assay type: functional; method in brief: as §3
[7] = test system: IGROV-1; assay: (§6) Antiproliferative activity against human IGROV1 cells assessed as cell growth inhibition after 24 hrs by coulter counter method; assay type: functional, cell-based
Method in brief: (§7)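 Seeded at 5000 cells/cm² in complete RPMI (10% serum), 37 °C, 5% CO2; next day serum-starved and drug-treated for 24 h, then complete medium restored for a further 48 h. Cells trypsinized and counted by Coulter counter 72 h after treatment start; survival vs untreated; IC50 = concentration inhibiting proliferation by 50%; duplicates, two independent experiments, mean ± SEM.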

[8] = target: T1, RAC-alpha serine/threonine-protein kinase; settings: 1 uM
[9] = as §4; assay type: functional, cell-based; settings: K1, 72 h; method in brief: as §3
[10] = as §5; assay type: functional; method in brief: as §3
[11] = as §6; assay type: functional, cell-based; settings: IGROV-1, 24 h; method in brief: as §7
[12] = target: T1, RAC-alpha serine/threonine-protein kinase; assay: Inhibition of human Akt1 PH domain using AKTide-2T as substrate by ELISA; method in brief: as §1
[13] = test system: TPC1; assay: Antiproliferative activity against human TPC1 cells harboring RET/PTC-1 rearrangement assessed as cell growth inhibition at 50 uM after 72 hrs by coulter counter method relative to control; assay type: functional; settings: TPC1, 72 h, read-out: GI
Method in brief: (§8)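 Cells plated in complete medium (TPC-1 3000 cells/cm², DMEM + 10% FBS; K1 4000 cells/cm², DMEM:Ham's F12:MCDB 105 2:1:1 + 20% serum), 37 °C, 5% CO2. Next day exposed to drug or DMSO (0.5% final) for 72 h; trypsinized, Coulter counted; % survival vs untreated; duplicates, two independent experiments, mean ± SEM; Student's two-tailed t test.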

[14] = Antiproliferative activity against human K1 cells expressing BRAF V600E/PI3K E542K mutants assessed as cell growth inhibition at 50 uM after 72 hrs by coulter counter method relative to control; assay type: functional; settings: K1, 72 h, read-out: GI; method in brief: as §8
[15] = test system: K1; assay: Cytotoxicity against human K1 cells expressing BRAF V600E/PI3K E542K mutants assessed as vacuolated and granulated cytoplasm at 50 uM after 72 hrs by coulter counter method; assay type: functional, cell-based
[16] = target: T1, RAC-alpha serine/threonine-protein kinase; assay: Inhibition of Akt in human IGROV1 cells assessed as reduction in GSK3alpha phosphorylation at Ser21 at 3 uM after 24 hrs by Western blot analysis; assay type: cell-based; settings: IGROV-1
Method in brief: (§9)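 Seeded in complete RPMI; 24 h later serum-starved and exposed to drug or vehicle for 24 h; total protein extracted and immunoblotted for serine-phosphorylated GSK-3α, GSK-3β and BAD.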

[17] = target: T1, RAC-alpha serine/threonine-protein kinase; assay: Inhibition of Akt in human IGROV1 cells assessed as reduction in GSK3beta phosphorylation at Ser9 at 3 uM after 24 hrs by Western blot analysis; assay type: cell-based; settings: IGROV-1; method in brief: as §9
[18] = target: T1, RAC-alpha serine/threonine-protein kinase; assay: Inhibition of Akt in human IGROV1 cells assessed as reduction in BAD phosphorylation at Ser136 at 3 uM after 24 hrs by Western blot analysis; assay type: cell-based; settings: IGROV-1; method in brief: as §9
[19] = target: T1, RAC-alpha serine/threonine-protein kinase; settings: IGROV-1, 3 to 10 uM
[20] = target: T1, RAC-alpha serine/threonine-protein kinase; settings: IGROV-1, 3 to 10 uM; remark: listed apart in the source
[21] = target: T1, RAC-alpha serine/threonine-protein kinase; settings: IGROV-1, 3 to 10 uM; remark: listed apart in the source

Chain of RAC-alpha serine/threonine-protein kinase (Mus musculus) (P31750 whole entry): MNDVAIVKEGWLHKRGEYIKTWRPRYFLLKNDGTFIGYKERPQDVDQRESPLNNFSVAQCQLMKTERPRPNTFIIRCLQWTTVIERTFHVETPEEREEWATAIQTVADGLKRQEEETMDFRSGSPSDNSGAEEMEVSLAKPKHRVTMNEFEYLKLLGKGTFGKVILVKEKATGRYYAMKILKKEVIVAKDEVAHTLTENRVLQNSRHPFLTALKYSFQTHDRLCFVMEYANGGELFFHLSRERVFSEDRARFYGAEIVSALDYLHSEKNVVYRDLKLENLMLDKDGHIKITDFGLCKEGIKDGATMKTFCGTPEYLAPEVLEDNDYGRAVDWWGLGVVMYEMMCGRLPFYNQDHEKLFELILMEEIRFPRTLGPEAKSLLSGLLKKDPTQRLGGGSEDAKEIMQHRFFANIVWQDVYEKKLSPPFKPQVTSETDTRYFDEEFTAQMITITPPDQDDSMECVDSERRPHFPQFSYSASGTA
T1 sequence (P31749 whole entry, the tested form may be a part): as the sequence (P31750 whole entry) above, with N2S, S50A, A100T, R112K, T117E, T389K, N410G, D415H counted along it

CCCCCCCCO[C@@H]1O[C@H](CN)[C@@H](O)[C@H](O)[C@H]1O
inhibition [1]: 6% | inhibition [2]: inactive | inhibition [3]: inactive | growth inhibition (GI) [4]: inactive | growth inhibition (GI) [5]: inactive | growth inhibition (GI) [6]: inactive | growth inhibition (GI) [7]: inactive

CN[C@@H]1C[C@H]2O[C@@](C)([C@@H]1OC)n1c3ccccc3c3c4c(c5c6ccccc6n2c5c31)C(=O)NC4
inhibition [8]: Active

O=c1[nH]c2ccccc2n1C1CCN(Cc2ccc(-c3nc4cc5nc[nH]c5cc4nc3-c3ccccc3)cc2)CC1
IC50 ([4]; TPC1, 72 h): 11 µM | IC50 [9]: 10 µM | IC50 [10]: 3 µM | IC50 [11]: 0.3 µM

O=S(=O)(O)C[C@H]1O[C@@H](OC(CO)CO)[C@H](O)[C@@H](O)[C@@H]1O
inhibition [1]: 13%

CCCCCCCCCCCCCCCCCCOP(=O)([O-])OC1CC[N+](C)(C)CC1 [PERIFOSINE]
IC50 [12]: 43.3 µM

CO[C@@H]1O[C@H](CS(=O)(=O)O)[C@@H](O)[C@H](O)[C@H]1O
inhibition [1]: 28%

CCCCCCCCCCCCCCCCCC(=O)OCC(CO)O[C@@H]1O[C@H](CS(=O)(=O)O)[C@@H](O)[C@H](O)[C@H]1O (some centres not stated)
inhibition [1]: 86% | IC50 [12]: 31.3 µM | inhibition [12]: Dose-dependent effect | inhibition [2]: Active | inhibition [3]: 40% | growth inhibition (GI) [4]: Dose-dependent effect | inhibition of growth at 50 µM [13]: 30% | inhibition of growth at 50 µM [14]: 30% | growth inhibition (GI) [5]: Dose-dependent effect | growth inhibition (GI) [6]: Dose-dependent effect | Activity [15]: Active | IC50 [11]: 2 µM | inhibition [16]: Active | inhibition [17]: Active | inhibition [18]: Active

CCCCCCCCCCCC(=O)OCC(COC(=O)CCCCCCCCCCC)O[C@@H]1O[C@H](CS(=O)(=O)O)[C@@H](O)[C@H](O)[C@H]1O
inhibition [1]: 77%

O=c1[nH]c2ccccc2n1C1CCN(Cc2ccc(-c3nc4cc5[nH]cnc5cc4nc3-c3ccccc3)cc2)CC1
inhibition [1]: 89% | inhibition [19]: Active | inhibition [20]: Active | inhibition [21]: Active

CCCCCCCCCCCCOS(=O)(=O)[O-].[Na+]
inhibition [1]: inactive

CCCCCCCCCCCC(=O)OCC(CO)O[C@@H]1O[C@H](CS(=O)(=O)O)[C@@H](O)[C@H](O)[C@H]1O (some centres not stated)
inhibition [1]: 31%

CCCCCCCCO[C@@H]1O[C@H](CS(=O)(=O)O)[C@@H](O)[C@H](O)[C@H]1O
inhibition [1]: 14% | inhibition [2]: inactive | inhibition [3]: inactive | growth inhibition (GI) [4]: inactive | growth inhibition (GI) [5]: inactive | growth inhibition (GI) [6]: inactive | growth inhibition (GI) [7]: inactive

CCCCCC(=O)OCC(COC(=O)CCCCC)O[C@@H]1O[C@H](CS(=O)(=O)O)[C@@H](O)[C@H](O)[C@H]1O
inhibition [1]: 13%

CCCCCC(=O)OCC(CO)O[C@@H]1O[C@H](CS(=O)(=O)O)[C@@H](O)[C@H](O)[C@H]1O (some centres not stated)
inhibition [1]: 18%

CCCCCCCCCCCC(=O)OCC(COC(=O)CCCCCCCCCCC)O[C@@H]1O[C@H](CO)[C@@H](O)[C@H](O)[C@H]1O
inhibition [1]: 7%
